The values that follow come from ChEMBL document CHEMBL1144898, “Structure-based design and synthesis of novel potent Na+,K+ -ATPase inhibitors derived from a 5alpha,14alpha-androstane scaffold as positive inotropic compounds” (J Med Chem, 2003).

For data set [1], the target named is Sodium/potassium-transporting ATPase. The data set is described as follows: Inhibitory activity against Na+/K+ ATPase was determined. It counts as protein-complex assay, Canis lupus familiaris.
Data set [2] concerns Cavia porcellus. The data set is described as follows: Inotropic activity by slow intravenous infusion in anesthetized guinea pigs (dead/treated ratio = 1/3). It counts as functional.
Data set [3] relates to Cavia porcellus. The data set is described as follows: Inotropic activity by slow intravenous infusion in anesthetized guinea pigs(Inotropic potency:dose increasing +dp/dtmax by 80%). It counts as functional. In short, it runs like this:
(§1)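 Anesthetized guinea pigs given compound by slow intravenous infusion; contractility read as +dP/dtmax. Values are the maximal increase in +dP/dtmax, the dose inducing the maximum inotropic effect, and the dose raising +dP/dtmax by 80% taken from dose–response curves.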

Data set [4] has as its system Cavia porcellus. The data set is described as follows: Inotropic activity by slow intravenous infusion in anesthetized guinea pigs(Maximal increase in+dp/dtmax). It counts as functional. A digest of the protocol: as §1
For data set [5], the system named is Cavia porcellus. The data set is described as follows: Inotropic activity by slow intravenous infusion in anesthetized guinea pigs(Dose inducing maximum positive inotropic effect). Format: functional. In short, it runs like this:
as §1

The nature of data set [6]: (§2) Inotropic activity by slow intravenous infusion in anesthetized guinea pigs. Format: organism-based, Cavia porcellus. The note with it: guinea pig, in vivo, read-out: LD/ED80.
In data set [7] the test system is Cavia porcellus. The data set can be described thus: Inotropic activity by slow intravenous infusion in anesthetized guinea pigs (dead/treated ratio = 3/3). It counts as functional.
The test system of data set [8] is Cavia porcellus. The data set can be described thus: Inotropic activity by slow intravenous infusion in anesthetized guinea pigs (dead/treated ratio = 1/5). Format: functional.
The test system of data set [9] is Cavia porcellus. The description is as §2. It counts as organism-based. Particulars: guinea pig, in vivo.
The subject of data set [10] is Sodium/potassium-transporting ATPase (Canis lupus familiaris). The data set is described as follows: Inhibition activity against Na+/K+ ATPase (relative potency in comparison to digitoxigenin).
The test system of data set [11] is Cavia porcellus. The data set is described as follows: Inotropic activity by slow intravenous infusion in anesthetized guinea pigs (dead/treated ratio = 10/10). It counts as functional.
For data set [12], the system named is Cavia porcellus. The data set is described as follows: Inotropic activity by slow intravenous infusion in anesthetized guinea pigs (dead/treated ratio = 7/8). Format: functional.

In general, IC50 refers to the midpoint of a concentration-inhibition curve.

`C[C@]12CC/C(=N/OCCCN)C[C@@H]1[C@H](O)CC1C2CC[C@]2(C)C(O)CC[C@@H]12` (stereo not given in full): the half-inhibitory concentration (IC50) in data set [1] was determined as 3000 nM.

In turn, `C[C@]12CCC(=NOCCN)C[C@@H]1[C@H](O)CC1C2CC[C@]2(C)C(O)CC[C@@H]12` (stereo not given in full) had a half-maximal inhibitory concentration (IC50) in [1] of 1600 nM.

As for `C[C@]12CC/C(=N\OCCCN)C[C@@H]1[C@H](O)C[C@@H]1[C@@H]2CC[C@]2(C)C(O)CC[C@@H]12` (stereo not given in full), the Dead/treated in the data set with Cavia porcellus [2] amounted to 1. Moreover, the ED80 in the data set on Cavia porcellus [3] amounted to 1.58 µM/kg. Besides, in the data set with Cavia porcellus [4], the Increase is 99%. Also, in the data set on Cavia porcellus [5], the EDmax is 7.37 µM/kg. Moreover, the IC50 in data set [1] turned out to be 2000 nM.

With `CC(=O)NCCO/N=C1\CC[C@@]2(C)[C@H](C1)C(=O)C[C@@H]1[C@@H]2CC[C@]2(C)C(=O)CC[C@@H]12`, the IC50 in [1] was more than 10000 nM.

Regarding `C[C@]12CC/C(=N\OCCN)C[C@@H]1[C@H](O)C[C@@H]1[C@@H]2CC[C@]2(C)C(O)CC[C@@H]12` (stereo not given in full), in the data set on Cavia porcellus [3], the ED80 was determined as 0.97 µM/kg. Further, in the data set on Cavia porcellus [4], the Increase is recorded as 158%. The EDmax with Cavia porcellus [5] came out at 4.13 µM/kg. The compound further came in with an IC50 in data set [1] of 2000 nM. In data set [6], the selectivity ratio was 9.6. Moreover, the Dead/treated with Cavia porcellus [7] is on record as 3.

In turn, `C[C@]12CC/C(=N\OCCN)C[C@@H]1C(=O)C[C@@H]1[C@@H]2CC[C@]2(C)C(O)CC[C@@H]12` (stereo not given in full) registered a concentration for half-maximal inhibition (IC50) in data set [1] of 600 nM.

In the case of `C[C@]12CC/C(=N\OCCCN)C[C@@H]1C(=O)C[C@@H]1[C@@H]2CC[C@]2(C)C(=O)CC[C@@H]12`, the Dead/treated with Cavia porcellus [2] was 1. Besides, in the data set on Cavia porcellus [3], the ED80 was determined as 6.55 µM/kg. The compound also gave an Increase in the data set on Cavia porcellus [4] of 129%. The same compound had an EDmax with Cavia porcellus [5] of 18.2 µM/kg. The same compound showed a half-inhibitory concentration (IC50) in [1] of 800 nM.

For `C[C@]12CC/C(=N\OCCN)C[C@@H]1C(O)C[C@@H]1[C@@H]2CC[C@]2(C)C(O)CC[C@@H]12` (stereo not given in full), half-maximal inhibition in data set [1] (IC50) was put at 10000 nM.

Compound `C[C@]12CC/C(=N/OCCN)C[C@@H]1[C@H](O)CC1C2CC[C@]2(C)C(O)CC[C@@H]12` (stereo not given in full) gave an IC50 in data set [1] of 12000 nM.

`C[C@]12CCC(=NOCCN)C[C@@H]1[C@@H](O)C[C@@H]1[C@@H]2CC[C@]2(C)C(=O)CC[C@@H]12` (stereo in doubt; 22g) showed an ED80 in the data set on Cavia porcellus [3] of 5.3 µM/kg. The same compound registered an Increase with Cavia porcellus [4] of 207%. Besides, the EDmax in the data set on Cavia porcellus [5] is 54.6 µM/kg. The Dead/treated with Cavia porcellus [8] is 1. The compound further yielded a half-maximal inhibitory concentration (IC50) in data set [1] of 1200 nM. Also, in the data set with Cavia porcellus [9], the LD/ED80 came out at 17.8.

As to `C[C@]12CCC(=NOCCN)C[C@@H]1[C@@H](O)C[C@@H]1[C@@H]2CC[C@]2(C)C(=O)CC[C@@H]12` (stereo in doubt; 22n), the Dead/treated in the data set with Cavia porcellus [2] stood at 1. Besides, in the data set with Cavia porcellus [3], the ED80 was 14.8 µM/kg. The Increase with Cavia porcellus [4] was 154%. Moreover, in the data set on Cavia porcellus [5], the EDmax came out at 111.2 µM/kg. This compound also displayed an IC50 in data set [1] of 2500 nM. In addition, the selectivity ratio in [6] amounted to 9.2.

In [10], `C[C@H]1/C(=C/C(=O)OCCN(C)C)CCC2C1C(=O)CC1C(C)(C)[C@@H](O)CC[C@]21C` (stereo not given in full) [CASSAINE] displayed a Relative potency of 0.1. This compound also registered an IC50 in [1] of 5000 nM.

On to `C[C@H]1O[C@@H](O[C@H]2[C@@H](O)C[C@H](O[C@H]3[C@@H](O)C[C@H](O[C@H]4CC[C@@]5(C)[C@H](CC[C@@H]6[C@@H]5C[C@@H](O)[C@]5(C)[C@@H](C7=CC(=O)OC7)CC[C@]65O)C4)O[C@@H]3C)O[C@@H]2C)C[C@H](O)[C@@H]1O` [DIGOXIN], for which the Dead/treated in the data set with Cavia porcellus [11] is recorded as 10. The compound further had an ED80 in the data set with Cavia porcellus [3] of 0.41 µM/kg. In the data set on Cavia porcellus [4], this compound returned an Increase of 127%. For the same compound, in the data set with Cavia porcellus [5], the EDmax amounted to 0.97 µM/kg.

`C[C@]12CCC(=NOCCN)C[C@@H]1C(=O)C[C@@H]1[C@@H]2CC[C@]2(C)C(=O)CC[C@@H]12` [ISTAROXIME]: the ED80 in the data set with Cavia porcellus [3] stood at 4.84 µM/kg. Besides, the Increase with Cavia porcellus [4] is recorded as 190%. The compound also registered an EDmax in the data set on Cavia porcellus [5] of 17.9 µM/kg. Further, in [6], the selectivity ratio was found to be 20.2. Also, in the data set with Cavia porcellus [12], the Dead/treated was determined as 7.
